In ChEMBL document CHEMBL1143324, “New N-substituted 9-azabicyclo[3.3.1]nonan-3alpha-yl phenylcarbamate analogs as sigma2 receptor ligands: synthesis, in vitro characterization, and evaluation as PET imaging and chemosensitization agents” (Bioorg Med Chem, 2009):

Columns and labels:
[1] = Displacement of [3H]RHM-1 from sigma 2-type opioid receptor in rat liver homogenates; assay type: tissue-based
[2] = target: Sigma non-opioid intracellular receptor 1 (Cavia porcellus, UniProt Q60492); experiment: Displacement of [3H](+)-pentazocine from sigma 1-type opioid receptor in guinea pig brain homogenates; assay type: tissue-based
Sigma non-opioid intracellular receptor 1, sequence (Q60492 whole entry): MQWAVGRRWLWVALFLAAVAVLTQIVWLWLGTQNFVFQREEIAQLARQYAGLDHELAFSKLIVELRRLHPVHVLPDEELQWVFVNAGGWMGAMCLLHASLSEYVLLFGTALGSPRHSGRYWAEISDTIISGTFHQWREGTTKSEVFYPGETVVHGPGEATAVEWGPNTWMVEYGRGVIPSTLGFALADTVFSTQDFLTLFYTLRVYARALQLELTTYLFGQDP

[3] = Selectivity ratio, Ki for sigma 1 receptor in guinea pig brain homogenates to Ki for sigma 2 receptor in rat liver homogenates; assay type: tissue-based
[4] = Partition coefficient, log P of the compound; assay type: physicochemical; conditions: octanol/water
[5] = target: 5-hydroxytryptamine receptor 4 (Homo sapiens, UniProt Q13639); experiment: Binding affinity to 5HT4 receptor
5-hydroxytryptamine receptor 4, sequence (Q13639 whole entry): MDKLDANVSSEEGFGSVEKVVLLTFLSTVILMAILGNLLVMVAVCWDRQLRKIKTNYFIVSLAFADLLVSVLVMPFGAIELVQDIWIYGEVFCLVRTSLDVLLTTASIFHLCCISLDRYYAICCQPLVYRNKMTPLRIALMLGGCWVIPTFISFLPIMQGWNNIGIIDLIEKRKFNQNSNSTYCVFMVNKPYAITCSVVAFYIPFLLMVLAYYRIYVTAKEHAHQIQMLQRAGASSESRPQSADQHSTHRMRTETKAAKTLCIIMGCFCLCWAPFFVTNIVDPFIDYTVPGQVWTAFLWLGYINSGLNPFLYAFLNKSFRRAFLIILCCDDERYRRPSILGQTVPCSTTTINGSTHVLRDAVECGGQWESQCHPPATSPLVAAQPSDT

[6] = target: T1, 5-hydroxytryptamine receptor 3A (Homo sapiens, UniProt P46098); experiment: Binding affinity to 5HT3 receptor
T1 sequence (P46098 whole entry): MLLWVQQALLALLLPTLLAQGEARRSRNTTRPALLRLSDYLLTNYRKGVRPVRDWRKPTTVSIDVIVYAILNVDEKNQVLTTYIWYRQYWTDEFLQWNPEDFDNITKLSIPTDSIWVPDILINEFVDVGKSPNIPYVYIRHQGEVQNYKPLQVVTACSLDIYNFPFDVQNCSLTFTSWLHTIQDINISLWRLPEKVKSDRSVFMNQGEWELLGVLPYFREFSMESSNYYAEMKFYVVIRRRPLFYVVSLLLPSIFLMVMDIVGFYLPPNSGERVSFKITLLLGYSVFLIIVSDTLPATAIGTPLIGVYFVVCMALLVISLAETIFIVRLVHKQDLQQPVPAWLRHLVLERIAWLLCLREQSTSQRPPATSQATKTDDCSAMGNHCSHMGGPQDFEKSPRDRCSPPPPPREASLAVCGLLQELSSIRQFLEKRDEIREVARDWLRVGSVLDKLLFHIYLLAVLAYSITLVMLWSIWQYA

EMT6 = experiment: Binding affinity to sigma 2 receptor in mouse EMT6 cell membrane homogenates; assay type: cell membranes; conditions: tested as the 18F-labelled form
[7] = Ratio of drug level in tumor to muscle of […] EMT6 cells bearing BALB/c mouse after 1 hr; assay type: ADME, cell-based; conditions: emt6, 1 h
[8] = Ratio of drug level in tumor to muscle of mouse EMT6 cells bearing BALB/c mouse after 5 mins; assay type: ADME, cell-based; conditions: emt6, 5 min
Outline: (§1)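 Tumor-to-tissue ratios were calculated from %ID/g values at 5 min, 30 min, 1 h and 2 h. The 18F tracer (~20 µCi, tail vein, 10% ethanol/90% water) was given to female BALB/c mice bearing s.c. EMT-6 tumors (~5×10^5 cells implanted 11 days prior; ~100-150 mg). Tissues were gamma-counted against a diluted standard of the injected dose.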

[9] = Biodistribution in tumor of iv dosed mouse EMT6 cells bearing BALB/c mouse after 5 mins; assay type: ADME, organism-based, Neoplasm; conditions: in vivo
Outline: (§2)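 Female BALB/c mice were implanted s.c. in the scapular region with ~5×10^5 EMT-6 cells in PBS 11 days earlier, giving tumors of ~100-150 mg. The 18F tracer (~20 µCi per 150 µL, in 10% ethanol/90% water) was given via tail vein, and mice were killed at 5 min, 30 min, 1 h or 2 h. Tissues were weighed and gamma-counted against a diluted injected-dose standard, giving %ID/g.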

Blood [10] = experiment: Biodistribution in iv dosed mouse EMT6 cells bearing BALB/c mouse blood after 30 mins; assay type: ADME, organism-based; conditions: in vivo, 0.5 h; outline: as §2
Heart [11] = experiment: Biodistribution in iv dosed mouse EMT6 cells bearing BALB/c mouse heart after 5 mins; assay type: ADME, organism-based; conditions: in vivo; outline: as §2
Muscle tissue [12] = experiment: Biodistribution in iv dosed mouse EMT6 cells bearing BALB/c mouse muscle after 30 mins; assay type: ADME, organism-based; conditions: in vivo, 0.5 h; outline: as §2
Blood [13] = experiment: Biodistribution in iv dosed mouse EMT6 cells bearing BALB/c mouse blood after 1 hr; assay type: ADME, organism-based; conditions: in vivo; outline: as §2
[14] = Ratio of drug level in tumor to fat of mouse EMT6 cells bearing BALB/c mouse after 30 mins; assay type: ADME, cell-based; conditions: emt6, 0.5 h; outline: as §1
[15] = Ratio of drug level in tumor to muscle of mouse EMT6 cells bearing BALB/c mouse after 1 hr; assay type: ADME, cell-based; conditions: emt6, 1 h; outline: as §1
[16] = Ratio of drug level in tumor to muscle of […] EMT6 cells bearing BALB/c mouse after 2 hrs; assay type: ADME, cell-based; conditions: emt6, 2 h
Bone = experiment: Biodistribution in iv dosed mouse EMT6 cells bearing BALB/c mouse bone after 2 hrs; assay type: ADME, organism-based, Bone element; conditions: in vivo; outline: as §2
[17] = Ratio of drug level in tumor to blood of mouse EMT6 cells bearing BALB/c mouse after 30 mins; assay type: ADME, cell-based; conditions: emt6, 0.5 h; outline: as §1
[18] = Ratio of drug level in tumor to muscle of […] EMT6 cells bearing BALB/c mouse after 30 mins; assay type: ADME, cell-based; conditions: emt6, 0.5 h
Liver [19] = experiment: Biodistribution in iv dosed mouse EMT6 cells bearing BALB/c mouse liver after 5 mins; assay type: ADME, organism-based; conditions: in vivo; outline: as §2
Brain [20] = experiment: Biodistribution in iv dosed mouse EMT6 cells bearing BALB/c mouse brain after 30 mins; assay type: ADME, organism-based; conditions: in vivo, 0.5 h; outline: as §2
[21] = Ratio of drug level in tumor to fat of mouse EMT6 cells bearing BALB/c mouse after 5 mins; assay type: ADME, cell-based; conditions: emt6, 5 min; outline: as §1
[22] = Ratio of drug level in tumor to muscle of mouse EMT6 cells bearing BALB/c mouse after 2 hrs; assay type: ADME, cell-based; conditions: emt6, 2 h; outline: as §1
Muscle tissue [23] = experiment: Biodistribution in iv dosed mouse EMT6 cells bearing BALB/c mouse muscle after 1 hr; assay type: ADME, organism-based; conditions: in vivo; outline: as §2
Brain [24] = experiment: Biodistribution in iv dosed mouse EMT6 cells bearing BALB/c mouse brain after 1 hr; assay type: ADME, organism-based; conditions: in vivo; outline: as §2
[25] = Ratio of drug level in tumor to fat of mouse EMT6 cells bearing BALB/c mouse after 1 hr; assay type: ADME, cell-based; conditions: emt6, 1 h; outline: as §1
[26] = Ratio of drug level in tumor to blood of mouse EMT6 cells bearing BALB/c mouse after 1 hr; assay type: ADME, cell-based; conditions: emt6, 1 h; outline: as §1
[27] = Biodistribution in tumor of iv dosed mouse EMT6 cells bearing BALB/c mouse after 2 hrs; assay type: ADME, organism-based, Neoplasm; conditions: in vivo; outline: as §2
Liver [28] = experiment: Biodistribution in iv dosed mouse EMT6 cells bearing BALB/c mouse liver after 30 mins; assay type: ADME, organism-based; conditions: in vivo, 0.5 h; outline: as §2
[29] = Ratio of drug level in tumor to muscle of mouse EMT6 cells bearing BALB/c mouse after 30 mins; assay type: ADME, cell-based; conditions: emt6, 0.5 h; outline: as §1
[30] = Ratio of drug level in tumor to blood of mouse EMT6 cells bearing BALB/c mouse after 5 mins; assay type: ADME, cell-based; conditions: emt6, 5 min; outline: as §1
[31] = Ratio of drug level in tumor to muscle of […] EMT6 cells bearing BALB/c mouse after 5 mins; assay type: ADME, cell-based; conditions: emt6, 5 min
Heart [32] = experiment: Biodistribution in iv dosed mouse EMT6 cells bearing BALB/c mouse heart after 30 mins; assay type: ADME, organism-based; conditions: in vivo, 0.5 h; outline: as §2
[33] = Ratio of drug level in tumor to fat of mouse EMT6 cells bearing BALB/c mouse after 2 hrs; assay type: ADME, cell-based; conditions: emt6, 2 h; outline: as §1
Kidney = experiment: Biodistribution in iv dosed mouse EMT6 cells bearing BALB/c mouse kidney after 1 hr; assay type: ADME, organism-based; conditions: in vivo; outline: as §2
[34] = Ratio of drug level in tumor to blood of mouse EMT6 cells bearing BALB/c mouse after 2 hrs; assay type: ADME, cell-based; conditions: emt6, 2 h; outline: as §1

## COc1ccc(C)cc1C(=O)NCCCCN1CCc2cc(OO)c(OO)cc2C1
[1]
  Ki: 10.3 nM
[2]
  Ki: 3080 nM

## COc1ccc(C)cc1NC(=O)OC1CC2CCCC(C1)N2CCF (configuration not stated)
[1]
  Ki: 143 nM
[3]
  Ratio Ki: 14
[4]
  logP: 2.85
[2]
  Ki: 2000 nM

## COc1ccc(CN2C3CCCC2CC(OC(=O)Nc2cc(C)ccc2OC)C3)cc1 (configuration not stated)
[1]
  Ki: 40.7 nM
[3]
  Ratio Ki: 8
[4]
  logP: 3.3
[2]
  Ki: 323 nM

## COc1ccc(C)cc1NC(=O)OC1CC2CCCC(C1)N2CCc1ccc(CCF)cc1 (configuration not stated)
[1]
  Ki: 276 nM
[3]
  Ratio Ki: 10
[4]
  logP: 3.69
[2]
  Ki: 2630 nM

## COc1ccc(C)cc1NC(=O)OC1CC2CCCC(C1)N2Cc1ccncc1 (configuration not stated)
[1]
  Ki: 522 nM
[3]
  Ratio Ki: 3
[4]
  logP: 2.94
[2]
  Ki: 1560 nM

## COc1ccc(C)cc1NC(=O)OC1CC2CCCC(C1)N2Cc1cccnc1 (configuration not stated)
[1]
  Ki: 184 nM
[3]
  Ratio Ki: 13
[4]
  logP: 2.7
[2]
  Ki: 2350 nM

## COc1ccc(C)cc1NC(=O)OC1CC2CCCC(C1)N2Cc1ccc(N(C)C)cc1 (configuration not stated)
[1]
  Ki: 2.58 nM
[3]
  Ratio Ki: 557
[4]
  logP: 3.02
[2]
  Ki: 1440 nM

## COc1ccc(C)cc1NC(=O)OC1CC2CCCC(C1)N2Cc1ccccc1 (configuration not stated)
[1]
  Ki: 3.1 nM
[5]
  Ki: > 1000 nM
[6]
  Ki: > 1000 nM

## COc1ccc(C)cc1NC(=O)OC1CC2CCCC(C1)N2Cc1ccc(CCF)cc1 (configuration not stated)
[1]
  Ki: 0.82 nM
[3]
  Ratio Ki: 2090
EMT6
  Activity: 2 nM
[2]
  Ki: 1710 nM

## COc1ccc(C)cc1NC(=O)OC1CC2CCCC(C1)N2Cc1ccc(SC)cc1 (configuration not stated)
[1]
  Ki: 8190 nM
[4]
  logP: 3.92
[2]
  Ki: 2020 nM

## O=C(CCCN1CCC(O)(c2ccc(Cl)cc2)CC1)c1ccc(F)cc1 [HALOPERIDOL]
[4]
  logP: 3.36

## COc1ccc(C)cc1NC(=O)OC1CC2CCCC(C1)N2CCc1ccc(N(C)C)cc1 (configuration not stated)
[1]
  Ki: 195 nM
[3]
  Ratio Ki: 10
[4]
  logP: 3.36
[2]
  Ki: 1870 nM

## COc1ccc(C)cc1NC(=O)OC1CC2CCCC(C1)N2Cc1ccc(CC[18F])cc1 (configuration not stated)
[7]
  Activity: 0.42 % ID/g
[8]
  Activity: 0.3 % ID/g
[9]
  Activity: 1.39 % ID/g
Blood [10]
  Activity: 0.99 % ID/g
Heart [11]
  Activity: 18.49 % ID/g
Muscle tissue [12]
  Activity: 2.9 % ID/g
Blood [13]
  Activity: 0.93 % ID/g
[14]
  Activity: 0.45 % ID/g
[15]
  Activity: 1.92 % ID/g
[16]
  Activity: 0.82 % ID/g
Bone
  Activity: 5.68 % ID/g
[17]
  Activity: 3.67 % ID/g
[18]
  Activity: 0.22 % ID/g
Liver [19]
  Activity: 21.14 % ID/g
Brain [20]
  Activity: 2.12 % ID/g
[21]
  Activity: 0.65 % ID/g
[22]
  Activity: 2.53 % ID/g
Muscle tissue [23]
  Activity: 1.92 % ID/g
Brain [24]
  Activity: 1.55 % ID/g
[25]
  Activity: 0.41 % ID/g
[26]
  Activity: 3.86 % ID/g
[27]
  Activity: 4.08 % ID/g
Liver [28]
  Activity: 28.5 % ID/g
[29]
  Activity: 1.32 % ID/g
[30]
  Activity: 0.82 % ID/g
[31]
  Activity: 0.01 % ID/g
Heart [32]
  Activity: 3.7 % ID/g
[33]
  Activity: 0.32 % ID/g
Kidney
  Activity: 10.38 % ID/g
[34]
  Activity: 6.96 % ID/g

## C=CCN1C2CCCC1CC(OC(=O)Nc1cc(C)ccc1OC)C2 (configuration not stated)
[1]
  Ki: 85.9 nM
[3]
  Ratio Ki: 15
[4]
  logP: 2.86
[2]
  Ki: 1260 nM

## CCn1c(=O)n(C(=O)NC2CC3CCC(C2)N3C)c2ccccc21 (configuration not stated)
[1]
  Ki: 32 nM
[5]
  Ki: 13 nM
[6]
  Ki: 1 nM
[2]
  Ki: 6300 nM

## COc1ccc(C)cc1NC(=O)OC1CC2CCCC(C1)N2Cc1ccc(F)nc1 (configuration not stated)
[1]
  Ki: 572 nM
[3]
  Ratio Ki: 4
[4]
  logP: 3.21
[2]
  Ki: 2510 nM

## COc1ccc(CCN2C3CCCC2CC(OC(=O)Nc2cc(C)ccc2OC)C3)cc1 (configuration not stated)
[1]
  Ki: 126 nM
[3]
  Ratio Ki: 4
[4]
  logP: 3.22
[2]
  Ki: 447 nM
